Test results as given in ChEMBL document CHEMBL1828578, “Antimalarial activities of new guanidylimidazole and guanidylimidazoline derivatives” (J Med Chem, 2011).
In brackets after ≈: the same amount, converted by molar mass. Activity calls are given as the source filed them. The calls are words filed in the database; no cut-off is given here.

Experiments:
[1] = Metabolic stability of the compound in rhesus monkey microsomes assessed as half life at 1 uM by LC-MS analysis; format: ADME, Macaca mulatta, Microsome
[2] = Metabolic stability of the compound in mouse liver microsomes assessed as half life at 1 uM by LC-MS analysis; format: ADME, Microsome
Method in brief: (§1)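 Compound at 1 μM final (from 10 or 20 mM DMSO stocks) was incubated with 0.5 mg/mL pooled human or mouse liver microsomes. The mix held 1.3 mM NADP and 3.3 mM MgCl₂ in 0.1 M PBS pH 7.4, and the reaction was started with 1 U/mL G6PD. Incubation was at 37 °C with shaking, and samples were quenched with cold acetonitrile at 0, 10, 20, 30 and 60 min.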

[3] = tested on: Plasmodium falciparum; assay: Antimalarial activity against sporozoites stage of Plasmodium falciparum D6 after 3 days by microdilution technique; format: functional, organism-based; conditions: D6, 72 h, in the assay text read “blood stage” for “sporozoites stage”
Method in brief: (§2)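 P. falciparum clones were tested in vitro using a modified semiautomated microdilution technique.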

[4] = tested on: Plasmodium falciparum; assay: Antimalarial activity against […] of Plasmodium falciparum TM91C235 after for 3 days by microdilution technique; format: functional, organism-based; conditions: TM91C235, 72 h; method in brief: as §2
[5] = tested on: Plasmodium berghei; assay: Antimalarial activity against Plasmodium berghei in exoerythrocytic mouse model assessed as causal prophylaxis at 320 mg/kg/day, po administered one day before infection, on day of infection and one day post infection; format: functional, organism-based
Method in brief: (§3)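 P. berghei sporozoite exoerythrocytic mouse model. Compound was ground and suspended in hydroxyethylcellulose plus Tween 80, then given po at several dose levels once daily: the day before, 4 h before, and the day after sporozoite inoculation. Mice alive on day 31 with no parasites in any blood film were scored as protected.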

[6] = tested on: Plasmodium falciparum; assay: Antimalarial activity against […] of Plasmodium falciparum W2 after for 3 days by microdilution technique; format: functional, organism-based; conditions: W2, 72 h; method in brief: as §2
[7] = Metabolic stability of the compound in human liver microsomes assessed as half life at 1 uM by LC-MS analysis; format: ADME, Microsome; method in brief: as §1
[8] = tested on: Plasmodium berghei; assay: Antimalarial activity against Plasmodium berghei in exoerythrocytic mouse model assessed as causal prophylaxis at 160 mg/kg/day, po administered one day before infection, on day of infection and one day post infection; format: functional, organism-based; method in brief: as §3
[9] = tested on: Mus musculus; assay: Toxicity in exoerythrocytic mouse model assessed as reduction in body weight at 160 mg/kg/day, po administered one day before infection, on day of infection and one day post infection measured on day 31; format: organism-based; parameters: route oral; conditions: in vivo
[10] = tested on: Mus musculus; assay: Toxicity against exoerythrocytic mouse model assessed as reduction in body weight at 320 mg/kg/day, po administered one day before infection, on day of infection and one day post infection measured up to 31 days; format: organism-based; parameters: route oral; conditions: in vivo, 744 h
[11] = tested on: Plasmodium cynomolgi; assay: Antimalarial activity against sporozoites stage of Plasmodium cynomolgi infected in Rhesus monkey assessed as delay in patency at 0.316 mg/kg/day, po administered one day before infection, on day of infection and one day post infection; format: functional
Method in brief: (§4)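 Causal prophylaxis test in Rhesus monkeys inoculated with P. cynomolgi sporozoites, two monkeys per group. Drug was given orally on days −1, 0 and +1 relative to inoculation. Patency was the first day parasites were detected in blood smears, and the delay was counted against vehicle-treated controls.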

[12] = tested on: Plasmodium cynomolgi; assay: Antimalarial activity against sporozoites stage of Plasmodium cynomolgi infected in Rhesus monkey assessed as delay in patency at 1.78 mg/kg/day, po administered one day before infection, on day of infection and one day post infection; format: functional; method in brief: as §4
[13] = tested on: Plasmodium cynomolgi; assay: Antimalarial activity against sporozoites stage of Plasmodium cynomolgi infected in Rhesus monkey assessed as delay in patency at 50 mg/kg/day, po administered one day before infection, on day of infection and one day post infection; format: functional; method in brief: as §4

| SMILES | half-life at 1 µM [1] [min] | half-life at 1 µM [2] [min] | IC50 [3] [µg/mL] | IC50 [4] [µg/mL] | IC50 [6] [µg/mL] | half-life at 1 µM [7] [min] | Activity [5] | Activity [8] | Activity [9] | Activity [10] | Time [11] [days] | Time [12] [days] | Time [13] [days] |
| --- | --- | --- | --- | --- | --- | --- | --- | --- | --- | --- | --- | --- | --- |
| CC(C)n1ccnc1/N=C(/Nc1ccc(Cl)c(Cl)c1)NC(C)(C)C |  | 18.2 | 1.1 (≈ 2.99 µM) |  | 1 (≈ 2.72 µM) | 40.4 | inactive | inactive |  |  |  |  |  |
| CC(C)n1ccnc1/N=C(/NC(=O)Cc1ccccc1)Nc1ccc(Cl)c(Cl)c1 |  | 50.8 | > 5 | > 5 | > 5 | > 60 | inactive | inactive |  |  |  |  |  |
| CC(C)n1ccnc1/N=C(\NCC(C)(C)C)Nc1ccc(Cl)c(Cl)c1 |  | 10.8 | 1.4 (≈ 3.66 µM) |  | 0.9 (≈ 2.35 µM) | 32.9 | inactive | inactive |  |  |  |  |  |
| CC(C)N1CCN=C1/N=C(/Nc1ccc(Cl)c(Cl)c1)N1CCCCC1 |  | 21.5 | 0.4 (≈ 1.05 µM) | 0.3 (≈ 0.785 µM) | 0.2 (≈ 0.523 µM) | > 60 |  |  | Toxic | Toxic |  |  |  |
| COc1cc(C)c2c(Oc3cccc(C(F)(F)F)c3)c(OC)cc(NC(C)CCCN)c2n1 (stereo not drawn) [TAFENOQUINE] |  |  |  |  |  |  |  |  |  |  | 2 |  |  |
| CC(C)N/C(=N\c1ncc[nH]1)Nc1ccc(Cl)c(Cl)c1 |  | 37.6 | > 5 | > 5 | 0.6 (≈ 1.92 µM) | > 60 |  |  | Toxic | Toxic |  |  |  |
| CC(C)N1CCN=C1/N=C(/Nc1ccc(Cl)c(Cl)c1)NC(C)(C)C |  | 16.6 | 0.4 (≈ 1.08 µM) |  | 0.4 (≈ 1.08 µM) | > 60 |  | inactive | Toxic | Toxic |  |  |  |
| CC(C)n1ccnc1/N=C(\N)Nc1ccc(Cl)c(Cl)c1 | > 60 | 27.7 | 2.8 (≈ 8.97 µM) | 2.4 (≈ 7.69 µM) | 0.7 (≈ 2.24 µM) | > 60 | Active | Active |  |  |  |  |  |
| COc1cc(NC(C)CCCN)c2ncccc2c1 (stereo not drawn) [PRIMAQUINE] |  |  |  |  |  |  |  |  |  |  |  | 5 |  |
| N/C(=N\c1ncc[nH]1)Nc1ccc(Cl)c(Cl)c1 |  | 23.6 | 0.5 (≈ 1.85 µM) | 2.5 (≈ 9.26 µM) | 1.4 (≈ 5.18 µM) | 42.5 | inactive | inactive |  |  |  |  |  |
| CC(C)n1ccnc1/N=C(/Nc1ccc(Cl)c(Cl)c1)N1CCCCC1 | 7.8 | 19.7 | 0.5 (≈ 1.31 µM) | 0.3 (≈ 0.789 µM) | 0.3 (≈ 0.789 µM) | 27 | inactive | inactive |  |  |  |  |  |
| CCC(CC)C(=O)N/C(=N/c1nccn1C(C)C)Nc1ccc(Cl)c(Cl)c1 |  | > 60 | 1 (≈ 2.44 µM) | 2.9 (≈ 7.07 µM) | 0.3 (≈ 0.731 µM) | > 60 | inactive | inactive |  |  |  |  |  |
| CC(C)N1CCN=C1/N=C(\N)Nc1ccc(Cl)c(Cl)c1 | 36.3 | > 60 | 1.4 (≈ 4.46 µM) | 1.2 (≈ 3.82 µM) | 0.7 (≈ 2.23 µM) | > 60 |  |  |  |  |  |  |  |
| CCC(CC)C(=O)N/C(=N/c1nccn1C(C)(C)C)Nc1ccc(Cl)c(Cl)c1 |  | 12.5 | > 5 | > 5 | > 5 | 26 |  | inactive |  |  |  |  |  |

Now from value to compound, other results behind:

| half-life at 1 µM [1] [min] | half-life at 1 µM [2] [min] | IC50 [3] [µg/mL] | IC50 [4] [µg/mL] | IC50 [6] [µg/mL] | half-life at 1 µM [7] [min] | SMILES | Activity [5] | Activity [8] | Activity [9] | Activity [10] | Time [11] [days] | Time [12] [days] | Time [13] [days] |
| --- | --- | --- | --- | --- | --- | --- | --- | --- | --- | --- | --- | --- | --- |
| 45 | 48 | 1.6 (≈ 4.9 µM) | 1.2 (≈ 3.68 µM) | 0.4 (≈ 1.23 µM) | > 60 | CC(C)(C)n1ccnc1/N=C(\N)Nc1ccc(Cl)c(Cl)c1 | inactive | inactive |  |  |  |  |  |
|  | 11 | > 2 | > 2 | > 2 | 19.7 | CC(C)C(=O)N/C(=N/c1nccn1Cc1ccccc1)Nc1ccc(Cl)c(Cl)c1 | inactive | inactive |  |  |  |  |  |
|  | > 60 | 2.5 (≈ 6.54 µM) | 2.2 (≈ 5.75 µM) | 1 (≈ 2.62 µM) | > 60 | CC(C)C(=O)N/C(=N/c1nccn1C(C)C)Nc1ccc(Cl)c(Cl)c1 |  |  |  |  |  |  |  |
|  | > 60 | 0.3 (≈ 0.669 µM) | 0.2 (≈ 0.446 µM) | 0.2 (≈ 0.446 µM) | > 60 | CC(C)N1CCN=C1/N=C(/Nc1ccc(Cl)c(Cl)c1)NC12CC3CC(CC(C3)C1)C2 |  |  |  |  |  |  |  |
|  | 9 | 1.4 (≈ 3.8 µM) | 0.9 (≈ 2.44 µM) | 0.4 (≈ 1.09 µM) | 48 | CC(C)N/C(=N\c1nccn1C(C)(C)C)Nc1ccc(Cl)c(Cl)c1 |  |  | Toxic | Toxic |  |  |  |
|  |  | 1.1 (≈ 2.88 µM) |  | 1.5 (≈ 3.92 µM) | 20.3 | CC(C)N/C(=N\c1nccn1CC(C)(C)C)Nc1ccc(Cl)c(Cl)c1 | inactive | inactive |  |  |  |  |  |
|  | 11.7 | 0.8 (≈ 2.02 µM) |  | 0.8 (≈ 2.02 µM) | 12.1 | CC(C)(C)Cn1ccnc1/N=C(/Nc1ccc(Cl)c(Cl)c1)NC(C)(C)C | inactive | inactive |  |  |  |  |  |
|  | 37 | > 2 | > 2 | > 2 | > 60 | N/C(=N\c1nccn1Cc1ccccc1)Nc1ccc(Cl)c(Cl)c1 | inactive | inactive |  |  |  |  |  |
|  | 18 | 1.3 (≈ 3.23 µM) | 2.5 (≈ 6.21 µM) | 1.6 (≈ 3.98 µM) | 16 | CC(C)N/C(=N\c1nccn1Cc1ccccc1)Nc1ccc(Cl)c(Cl)c1 | inactive | inactive |  |  |  |  |  |
| 7.8 | 5.9 | 2.6 (≈ 7.34 µM) | 2.4 (≈ 6.77 µM) | 0.8 (≈ 2.26 µM) | 22.5 | CC(C)N/C(=N\c1nccn1C(C)C)Nc1ccc(Cl)c(Cl)c1 |  |  |  |  |  |  | 9 |
|  | > 60 | > 5 | > 5 | > 5 | > 60 | CC(C)(C)C(=O)N/C(=N/c1nccn1C(C)(C)C)Nc1ccc(Cl)c(Cl)c1 |  |  |  |  |  |  |  |
|  | > 60 | > 5 | > 5 | > 5 | > 60 | CC(C)n1ccnc1/N=C(/NC(=O)OC(C)(C)C)Nc1ccc(Cl)c(Cl)c1 |  |  |  |  |  |  |  |
|  | 13.6 | 0.5 (≈ 1.4 µM) | 0.7 (≈ 1.96 µM) | 0.4 (≈ 1.12 µM) | 50.7 | CC(C)N/C(=N\C1=NCCN1C(C)C)Nc1ccc(Cl)c(Cl)c1 |  | inactive | Toxic | Toxic |  |  |  |
|  | > 60 | > 5 | > 5 | > 5 | > 60 | CC(C)n1ccnc1/N=C(/NC(=O)C(C)(C)C)Nc1ccc(Cl)c(Cl)c1 | inactive | inactive |  |  |  |  |  |
